PubChem BioAssay
A number with no mark means an inactive call. The source made the active and inactive calls.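 The calls were made as follows, unless noted: active = GFP response above 150% of the DMSO control; inconclusive = fewer than 70 events counted in any yeast strain; inactive = the rest.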

Experiment: LAP4-GFP expression modulators in yeast, confirmation, cell-based, cherry picks, flow cytometry, mother/daughter gates (AID 2271);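 also: ratio of sample to DMSO plate mean so 100% equals DMSO level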
Details: S. cerevisiae LAP4-GFP strain, 3 h, at 10 µM, active compounds read high, 100 means same as DMSO control
Summary of the method: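 System: GFP-fusion yeast strain | Input: Yeast cells seeded at OD600 of 0.2 | Technique: HT flow cytometry, GFP fluorescence channel | Read-out: % GFP response vs DMSO | Dosing: Single test-compound dose, 10 µM final | Controls: Positive rapamycin (400 ng/mL), negative DMSO | Times: 3 h treatment at 30 °C with rotation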

| Compound | GFP response relative to DMSO |
| --- | --- |
| N/C(=N\OC(=O)c1ccc(Cl)cc1Cl)c1ccccc1 | 155% (active) |
| CCCCNC(=O)c1cc2c(=O)n3cccc(C)c3nc2n(Cc2ccncc2)c1=N | 96.5% |
| CC(OC(=O)c1cccs1)C(=O)Nc1nc(-c2ccccc2)cs1 (stereo not drawn) | 94.2% |
| Cc1ccc2c(c1)C1CN(C)CCC1N2C(=O)c1ccc(Cl)c(S(=O)(=O)N2CCOCC2)c1 (stereo not drawn) | 107% |
| Fc1ccc(C2Nc3cccc4cccc(c34)N2)cc1 | 106% |
| COc1ccccc1/C=C/C(=O)c1ccc(Cl)cc1 | 92.6% |
| O=C(O)CSC1CC(=O)N(c2ccc(Cl)cc2)C1=O (stereo not drawn) | 102% |
| CCN(CC)CCCN(C(=O)c1cccs1)c1nc(-c2ccc(OC)cc2)cs1 | 98.7% |
| Cc1nc2ccc(Br)cn2c1NC(C)(C)C | 96.2% |
| CC(C)(C)C(=O)NC(=S)NNC(=O)c1sc2ccccc2c1Cl | 242% (active) |
| Cc1cccc(N=c2oc3cc(O)ccc3cc2C(N)=O)c1 | 100% |
| CCC(=O)OCCNc1cc(Sc2nc3ccccc3s2)c2nonc2c1[N+](=O)[O-] | 254% (active) |
| O=C(NOC(=O)c1ccccc1)c1ccccc1 | 118% |
| CN(C)CCCN(C(=O)c1cccs1)c1nc(-c2ccccc2)cs1 | 90.7% |

Experiment: modulators of MEP2-GFP levels in yeast, confirmation, S. cerevisiae, flow cytometry GFP, cherry picks (AID 2272;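 active = GFP response above 150% of the DMSO control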;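 also: ratio of well signal to plate DMSO mean so 100% equals DMSO level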)
Details: S. cerevisiae MEP2-GFP strain, 3 h, at 10 µM, active compounds read high

| Compound | GFP response vs DMSO [%] |
| --- | --- |
| N/C(=N\OC(=O)c1ccc(Cl)cc1Cl)c1ccccc1 | 106 |
| CCCCNC(=O)c1cc2c(=O)n3cccc(C)c3nc2n(Cc2ccncc2)c1=N | 102 |
| CC(OC(=O)c1cccs1)C(=O)Nc1nc(-c2ccccc2)cs1 (stereo not drawn) | 99.5 |
| Cc1ccc2c(c1)C1CN(C)CCC1N2C(=O)c1ccc(Cl)c(S(=O)(=O)N2CCOCC2)c1 (stereo not drawn) | 102 |
| Fc1ccc(C2Nc3cccc4cccc(c34)N2)cc1 | 97.8 |
| COc1ccccc1/C=C/C(=O)c1ccc(Cl)cc1 | 97.8 |
| O=C(O)CSC1CC(=O)N(c2ccc(Cl)cc2)C1=O (stereo not drawn) | 108 |
| CCN(CC)CCCN(C(=O)c1cccs1)c1nc(-c2ccc(OC)cc2)cs1 | 109 |
| Cc1nc2ccc(Br)cn2c1NC(C)(C)C | 100 |
| CC(C)(C)C(=O)NC(=S)NNC(=O)c1sc2ccccc2c1Cl | 122 |
| Cc1cccc(N=c2oc3cc(O)ccc3cc2C(N)=O)c1 | 106 |
| CCC(=O)OCCNc1cc(Sc2nc3ccccc3s2)c2nonc2c1[N+](=O)[O-] | 97.8 |
| O=C(NOC(=O)c1ccccc1)c1ccccc1 | 130 |
| CN(C)CCCN(C(=O)c1cccs1)c1nc(-c2ccccc2)cs1 | 102 |
